Assay [1] relates to Bacillus subtilis. Kind of assay: Antibacterial activity against Bacillus subtilis at 50 ug/ml after 24 hrs by agar well diffusion method. The assay is classed as functional. The note with it: for zone of inhibition at 50 µg/mL: read-out: DIZ. The procedure, abridged:
(§1)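 Agar well diffusion. Nutrient plates swabbed with 24 h broth culture of the bacterium; 6 mm wells bored and loaded with DMSO solutions of compound (wells at 50 and 100 per well). Chloramphenicol positive control, DMSO negative control. Plates held 37 °C, 24 h; inhibition zone diameter (mm) measured, mean of duplicates.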
Background: A growth-free zone around the sample is the usual read-out of agar diffusion tests.

Assay [2] concerns Aspergillus niger. Kind of assay: Antifungal activity against Aspergillus niger at 50 ug/ml after 48 hrs by agar well diffusion method. It is filed as functional. The note with it: for zone of inhibition at 50 µg/mL: read-out: DIZ. In short, it runs like this:
(§2)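 Fungal agar well diffusion. Plates swabbed with fungal culture, 6 mm wells filled with DMSO solutions of compound (50 and 100 per well). Ketoconazole positive and DMSO negative controls. Plates incubated 28 °C for 48 h; zone of inhibition diameter (mm) read, average of duplicates.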

The subject of assay [3] is Penicillium chrysogenum. Kind of assay: Antifungal activity against Penicillium chrysogenum at 50 ug/ml after 48 hrs by agar well diffusion method. It is filed as functional. To be noted: for zone of inhibition at 50 µg/mL: read-out: DIZ. In short, it runs like this: as §2
Assay [4] deals with Penicillium chrysogenum. Briefly: Antifungal activity against Penicillium chrysogenum at 100 ug/ml after 48 hrs by agar well diffusion method. The assay is classed as functional. To be noted: for zone of inhibition at 100 µg/mL: read-out: DIZ. The procedure, abridged:
as §2

The subject of assay [5] is Staphylococcus aureus. Kind of assay: Antibacterial activity against Staphylococcus aureus at 50 ug/ml after 24 hrs by agar well diffusion method. The assay is classed as functional. To be noted: for zone of inhibition at 50 µg/mL: read-out: DIZ. The procedure, abridged: as §1
In assay [6] the test system is Staphylococcus aureus. Kind of assay: Antibacterial activity against Staphylococcus aureus at 100 ug/ml after 24 hrs by agar well diffusion method. It is filed as functional. The note with it: for zone of inhibition at 100 µg/mL: read-out: DIZ. In short, it runs like this:
as §1

For assay [7], the system named is Klebsiella pneumoniae. Kind of assay: Antibacterial activity against Klebsiella pneumoniae at 50 ug/ml after 24 hrs by agar well diffusion method. To be noted: for zone of inhibition at 50 µg/mL: read-out: DIZ. It is filed as functional. In short, it runs like this:
as §1

Assay [8] has as its system Klebsiella pneumoniae. Briefly: Antibacterial activity against Klebsiella pneumoniae at 100 ug/ml after 24 hrs by agar well diffusion method. The note with it: for zone of inhibition at 100 µg/mL: read-out: DIZ. The assay is classed as functional. In short, it runs like this: as §1
For assay [9], the system named is Bacillus subtilis. Kind of assay: Antibacterial activity against Bacillus subtilis at 100 ug/ml after 24 hrs by agar well diffusion method. The assay is classed as functional. To be noted: for zone of inhibition at 100 µg/mL: read-out: DIZ. The procedure, abridged: as §1
In assay [10] the test system is Aspergillus niger. Kind of assay: Antifungal activity against Aspergillus niger at 100 ug/ml after 48 hrs by agar well diffusion method. It is filed as functional. The note with it: for zone of inhibition at 100 µg/mL: read-out: DIZ. In short, it runs like this:
as §2

For assay [11], the system named is Pseudomonas aeruginosa. Kind of assay: Antibacterial activity against Pseudomonas aeruginosa at 50 ug/ml after 24 hrs by agar well diffusion method. It is filed as functional. The note with it: for zone of inhibition at 50 µg/mL: read-out: DIZ. In short, it runs like this:
as §1

In assay [12] the test system is Pseudomonas aeruginosa. Briefly: Antibacterial activity against Pseudomonas aeruginosa at 100 ug/ml after 24 hrs by agar well diffusion method. The assay is classed as functional. To be noted: for zone of inhibition at 100 µg/mL: read-out: DIZ. The procedure, abridged:
as §1

The subject of assay [13] is A549. Kind of assay: Cytotoxicity against human A549 cells up to 0.2 mM after 72 hrs by MTT assay.

The source made the active and inactive calls. The calls are words filed in the database; no cut-off is given here.

Turning to `O=S(=O)(Cc1nnc(CS(=O)(=O)c2c[nH]cc2S(=O)(=O)c2ccc(Cl)cc2)o1)Nc1ccc(Cl)cc1`, the zone of inhibition at 50 µg/mL in [1] turned out to be 17 mm; in [2], 21 mm; in assay [3], 22 mm; in assay [5], 18 mm; in assay [7] it was 23 mm; in assay [11] it was 18 mm. Also, the zone of inhibition at 100 µg/mL in assay [4] was found to be 26 mm; in assay [6], 20 mm; in [8], 25 mm; in [9], 21 mm; in [10] it was 24 mm; in assay [12], 20 mm. In assay [13], the result was inactive.

As for `O=S(=O)(Cc1nnc(CS(=O)(=O)C2CNN=C2S(=O)(=O)c2ccc(Cl)cc2)s1)Nc1ccc(Cl)cc1` (stereo not drawn), the zone of inhibition at 50 µg/mL in assay [1] came to 25 mm; in [2] it was 28 mm; in assay [3], 28 mm; in assay [5] it was 24 mm; in [7], 25 mm; in assay [11] it was 22 mm. Also, the zone of inhibition at 100 µg/mL was determined as 31 mm in assay [4]; 27 mm in assay [6]; 28 mm in assay [8]; 26 mm in [9]; 29 mm in assay [10]; 23 mm in [12]. In [13], the result was inactive.

In the case of `Cc1ccc(NS(=O)(=O)Cc2nnc(CS(=O)(=O)c3c[nH]nc3S(=O)(=O)c3ccc(C)cc3)n2N)cc1`, the zone of inhibition at 50 µg/mL in [1] came to 18 mm; in assay [2], 16 mm; in assay [3] it was 14 mm; in [5], 16 mm; in [7], 20 mm; in assay [11], 12 mm. The zone of inhibition at 100 µg/mL in assay [4] was 18 mm; in assay [6], 17 mm; in [8] it was 22 mm; in assay [9] it was 20 mm; in assay [10] it was 19 mm; in assay [12] it was 14 mm. In assay [13], the outcome was inactive.

`O=S(=O)(/C=C/S(=O)(=O)c1ccc(Cl)cc1)Cc1nnc(CS(=O)(=O)Nc2ccc(Cl)cc2)s1`: the zone of inhibition at 50 µg/mL came out at 27 mm in assay [1]; 31 mm in assay [2]; 32 mm in [3]; 29 mm in assay [5]; 33 mm in assay [7]; 25 mm in [11]. The zone of inhibition at 100 µg/mL turned out to be 35 mm in assay [4]; 32 mm in [6]; 35 mm in [8]; 29 mm in assay [9]; 33 mm in [10]; 27 mm in assay [12]. Besides, the result in assay [13] was inactive.

On to `O=S(=O)(Cc1nnc(CS(=O)(=O)c2c[nH]nc2S(=O)(=O)c2ccc(Cl)cc2)s1)Nc1ccc(Cl)cc1`, for which the zone of inhibition at 50 µg/mL came out at 28 mm in assay [1]; 30 mm in assay [2]; 31 mm in assay [3]; 27 mm in assay [5]; 30 mm in assay [7]; 24 mm in assay [11]. For the same molecule, the zone of inhibition at 100 µg/mL in assay [4] is 34 mm; in assay [6] it was 29 mm; in assay [8], 33 mm; in assay [9], 31 mm; in assay [10], 32 mm; in assay [12], 26 mm. Further, the result in assay [13] was inactive.

As for `O=S(=O)(/C=C/S(=O)(=O)c1ccccc1)Cc1nnc(CS(=O)(=O)Nc2ccccc2)s1`, the zone of inhibition at 50 µg/mL was found to be 22 mm in assay [1]; 19 mm in assay [2]; 21 mm in assay [3]; 19 mm in assay [5]; 24 mm in assay [7]; 16 mm in [11]. Moreover, the zone of inhibition at 100 µg/mL in assay [4] worked out at 24 mm; in [6], 21 mm; in assay [8], 26 mm; in [9] it was 24 mm; in assay [10] it was 22 mm; in assay [12], 17 mm. For the same molecule, the outcome in [13] was inactive.

Take `Cc1ccc(NS(=O)(=O)Cc2nnc(CS(=O)(=O)c3c[nH]cc3S(=O)(=O)c3ccc(C)cc3)o2)cc1`: the “diameter of the inhibition zone (DIZ)” value in assay [1], in [2], in assay [3], in assay [4], in [5] and in assay [6] was “inactive” throughout. Besides, the “diameter of the inhibition zone (DIZ)” value in assay [7], in assay [8], in assay [9], in [10], in assay [11] and in assay [12] was “inactive” each time. Also, in [13], the outcome was inactive.

As to `Nn1c(CS(=O)(=O)/C=C/S(=O)(=O)c2ccccc2)nnc1CS(=O)(=O)Nc1ccccc1`, the zone of inhibition at 50 µg/mL is 24 mm in [1]; 21 mm in assay [2]; 23 mm in assay [3]; 21 mm in [5]; 26 mm in [7]; 17 mm in assay [11]. Besides, the zone of inhibition at 100 µg/mL stood at 26 mm in [4]; 23 mm in [6]; 28 mm in [8]; 26 mm in [9]; 24 mm in assay [10]; 18 mm in assay [12]. The result in assay [13] was inactive.

In the case of `O=S(=O)(Cc1nnc(CS(=O)(=O)c2c[nH]nc2S(=O)(=O)c2ccc(Cl)cc2)o1)Nc1ccc(Cl)cc1`, the zone of inhibition at 50 µg/mL in assay [1] stood at 21 mm; in assay [2], 20 mm; in [3], 21 mm; in assay [5], 20 mm; in [7] it was 23 mm; in [11], 19 mm. The zone of inhibition at 100 µg/mL in assay [4] stood at 24 mm; in assay [6], 23 mm; in assay [8] it was 24 mm; in [9], 22 mm; in [10], 23 mm; in assay [12] it was 21 mm. Further, the outcome in assay [13] was inactive.

In the case of `Cc1ccc(NS(=O)(=O)Cc2nnc(CS(=O)(=O)C3CNN=C3S(=O)(=O)c3ccc(C)cc3)o2)cc1` (stereo not drawn), the “diameter of the inhibition zone (DIZ)” value in assay [1], in assay [2], in assay [3], in assay [4], in assay [5] and in assay [6] was “inactive” each time. Also, the “diameter of the inhibition zone (DIZ)” value in assay [7], in [8], in assay [9], in assay [10], in assay [11] and in [12] was “inactive” in each case. Further, in assay [13], the result was inactive.

`O=S(=O)(Cc1nnc(CS(=O)(=O)c2c[nH]nc2S(=O)(=O)c2ccccc2)s1)Nc1ccccc1`: the zone of inhibition at 50 µg/mL in assay [1] came out at 15 mm; in assay [2], 15 mm; in assay [3] it was 16 mm; in [5], 16 mm; in assay [7], 14 mm; in assay [11], 10 mm. For the same molecule, the zone of inhibition at 100 µg/mL in assay [4] came out at 19 mm; in assay [6], 17 mm; in assay [8] it was 16 mm; in assay [9] it was 17 mm; in [10], 17 mm; in assay [12] it was 12 mm. Further, the result in assay [13] was inactive.

(Values after ChEMBL document CHEMBL2040768, “Synthesis, antimicrobial and cytotoxic activities of sulfone linked bis heterocycles” (Eur J Med Chem, 2012).)
